Source: the M2OR odorant receptor database
Residue numbers refer to the chain shown, from its start.

Legend:
Conditions in all cases: stereoisomer not certain
Or10j5 (Mus musculus) = target: T1, Or10j5 (Mus musculus) (UniProt Q62007)
T1 sequence (whole entry): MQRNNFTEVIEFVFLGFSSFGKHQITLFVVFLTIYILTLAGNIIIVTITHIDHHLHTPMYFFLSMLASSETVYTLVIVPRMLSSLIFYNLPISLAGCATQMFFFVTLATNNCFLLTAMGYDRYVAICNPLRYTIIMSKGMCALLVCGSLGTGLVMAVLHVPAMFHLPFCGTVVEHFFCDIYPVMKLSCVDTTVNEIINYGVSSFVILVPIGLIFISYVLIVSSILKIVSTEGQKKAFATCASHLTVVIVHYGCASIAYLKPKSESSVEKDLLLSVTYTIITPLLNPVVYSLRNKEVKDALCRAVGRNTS
Outline: (§1)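 Each receptor–molecule pair is labelled responsive or non-responsive (inactive) according to whether the original authors judged the measured signal statistically different from baseline. The data were taken from the main text and supplementary material of published papers and checked for typos and inconsistencies. Assay methods differed by source, with transient luciferase assays in mammalian cell lines being common.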

OR9A4 (Homo sapiens) = target: T2, OR9A4 (Homo sapiens) (UniProt Q8NGU2)
T2 sequence (whole entry): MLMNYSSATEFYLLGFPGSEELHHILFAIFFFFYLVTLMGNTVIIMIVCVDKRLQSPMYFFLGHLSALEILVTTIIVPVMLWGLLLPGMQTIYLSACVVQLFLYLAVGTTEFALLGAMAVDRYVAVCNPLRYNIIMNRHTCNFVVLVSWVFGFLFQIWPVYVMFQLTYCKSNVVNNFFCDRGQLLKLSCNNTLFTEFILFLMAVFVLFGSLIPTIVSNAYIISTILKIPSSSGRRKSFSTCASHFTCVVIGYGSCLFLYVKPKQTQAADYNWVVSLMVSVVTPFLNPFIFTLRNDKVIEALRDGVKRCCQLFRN
Outline: as §1

OR9G1 (Homo sapiens) = target: T3, OR9G1 (Homo sapiens) (UniProt Q8NH87)
T3 sequence (whole entry): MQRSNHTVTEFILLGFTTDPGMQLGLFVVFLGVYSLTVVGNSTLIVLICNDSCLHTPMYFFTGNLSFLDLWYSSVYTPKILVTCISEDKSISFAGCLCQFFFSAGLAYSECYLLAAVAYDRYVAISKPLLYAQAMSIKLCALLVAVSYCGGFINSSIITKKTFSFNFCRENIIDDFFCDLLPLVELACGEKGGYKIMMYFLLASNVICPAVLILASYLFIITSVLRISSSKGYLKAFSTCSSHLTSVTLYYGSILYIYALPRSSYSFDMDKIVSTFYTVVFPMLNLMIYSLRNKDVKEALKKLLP
Outline: as §1

OR9G4 (Homo sapiens) = target: T4, OR9G4 (Homo sapiens) (UniProt Q8NGQ1)
T4 sequence (whole entry): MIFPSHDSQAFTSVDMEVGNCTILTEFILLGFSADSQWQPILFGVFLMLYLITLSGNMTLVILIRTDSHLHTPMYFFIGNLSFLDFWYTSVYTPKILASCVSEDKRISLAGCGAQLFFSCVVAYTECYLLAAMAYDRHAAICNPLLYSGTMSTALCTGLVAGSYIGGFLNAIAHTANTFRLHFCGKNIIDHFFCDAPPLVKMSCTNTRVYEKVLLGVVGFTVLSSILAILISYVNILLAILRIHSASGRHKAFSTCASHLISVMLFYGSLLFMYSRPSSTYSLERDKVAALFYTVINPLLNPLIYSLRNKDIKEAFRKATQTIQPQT
Outline: as §1

OR9G9 (Homo sapiens) = target: T5, OR9G9 (Homo sapiens) (UniProt P0C7N8)
T5 sequence (whole entry): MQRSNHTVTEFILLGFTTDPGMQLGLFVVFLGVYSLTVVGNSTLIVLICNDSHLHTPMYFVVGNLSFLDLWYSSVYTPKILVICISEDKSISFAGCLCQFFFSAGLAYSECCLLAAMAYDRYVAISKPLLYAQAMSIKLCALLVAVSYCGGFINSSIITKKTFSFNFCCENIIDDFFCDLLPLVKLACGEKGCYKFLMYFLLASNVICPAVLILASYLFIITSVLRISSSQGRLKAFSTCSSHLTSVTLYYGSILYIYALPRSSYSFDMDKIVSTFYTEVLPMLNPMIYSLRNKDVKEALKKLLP
Outline: as §1

OR9I1 (Homo sapiens) = target: T6, OR9I1 (Homo sapiens) (UniProt Q8NGQ6)
T6 sequence (whole entry): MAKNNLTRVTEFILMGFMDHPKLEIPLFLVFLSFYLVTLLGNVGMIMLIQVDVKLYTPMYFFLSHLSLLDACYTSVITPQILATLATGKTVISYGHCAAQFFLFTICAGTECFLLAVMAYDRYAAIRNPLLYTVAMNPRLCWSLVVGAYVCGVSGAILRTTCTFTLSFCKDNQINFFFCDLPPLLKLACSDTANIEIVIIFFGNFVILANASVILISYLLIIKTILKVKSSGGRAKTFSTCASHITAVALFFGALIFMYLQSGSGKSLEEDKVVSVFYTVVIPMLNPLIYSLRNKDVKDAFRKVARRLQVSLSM
Outline: as §1

OR9K2 (Homo sapiens) = target: T7, OR9K2 (Homo sapiens) (UniProt Q8NGE7)
T7 sequence (whole entry): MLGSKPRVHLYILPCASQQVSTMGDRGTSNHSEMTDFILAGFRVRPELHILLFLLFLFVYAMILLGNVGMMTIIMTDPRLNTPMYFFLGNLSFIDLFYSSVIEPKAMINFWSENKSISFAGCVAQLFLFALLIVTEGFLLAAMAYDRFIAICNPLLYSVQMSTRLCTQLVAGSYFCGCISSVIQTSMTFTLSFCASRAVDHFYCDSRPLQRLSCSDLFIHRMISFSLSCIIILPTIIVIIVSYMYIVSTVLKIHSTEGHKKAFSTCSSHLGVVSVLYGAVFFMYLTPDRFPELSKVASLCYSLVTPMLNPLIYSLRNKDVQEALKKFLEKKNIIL
Outline: as §1

OR9Q1 (Homo sapiens) = target: T8, OR9Q1 (Homo sapiens) (UniProt Q8NGQ5)
T8 sequence (whole entry): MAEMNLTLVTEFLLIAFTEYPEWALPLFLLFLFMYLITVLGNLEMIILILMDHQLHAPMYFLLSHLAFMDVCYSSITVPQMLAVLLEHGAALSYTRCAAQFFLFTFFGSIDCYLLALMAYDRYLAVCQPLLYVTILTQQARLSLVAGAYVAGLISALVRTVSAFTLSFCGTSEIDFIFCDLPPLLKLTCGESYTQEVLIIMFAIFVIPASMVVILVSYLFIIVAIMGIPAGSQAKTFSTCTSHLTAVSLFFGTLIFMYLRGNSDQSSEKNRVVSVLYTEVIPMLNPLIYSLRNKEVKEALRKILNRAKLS
Outline: as §1

OR9Q2 (Homo sapiens) = target: T9, OR9Q2 (Homo sapiens) (UniProt Q8NGE9)
T9 sequence (whole entry): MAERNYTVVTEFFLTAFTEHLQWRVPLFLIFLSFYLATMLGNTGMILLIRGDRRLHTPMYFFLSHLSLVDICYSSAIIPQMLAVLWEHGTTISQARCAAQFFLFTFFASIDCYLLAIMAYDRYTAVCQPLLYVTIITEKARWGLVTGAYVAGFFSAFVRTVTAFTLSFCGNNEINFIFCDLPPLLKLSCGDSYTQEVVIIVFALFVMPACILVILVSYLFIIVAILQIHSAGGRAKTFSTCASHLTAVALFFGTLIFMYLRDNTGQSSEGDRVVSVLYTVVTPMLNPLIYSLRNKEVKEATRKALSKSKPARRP
Outline: as §1

Or5an6 (Mus musculus) = target: T10, Or5an6 (Mus musculus) (UniProt Q8VFV4)
T10 sequence (whole entry): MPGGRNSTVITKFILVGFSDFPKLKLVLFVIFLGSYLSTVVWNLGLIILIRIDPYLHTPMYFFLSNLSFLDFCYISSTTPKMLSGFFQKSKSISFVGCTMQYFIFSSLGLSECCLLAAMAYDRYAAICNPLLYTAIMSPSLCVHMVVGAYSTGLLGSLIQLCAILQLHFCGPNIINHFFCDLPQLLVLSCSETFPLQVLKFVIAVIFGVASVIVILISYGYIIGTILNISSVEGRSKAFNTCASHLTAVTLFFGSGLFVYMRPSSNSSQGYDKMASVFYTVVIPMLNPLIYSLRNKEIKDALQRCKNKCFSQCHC
Outline: as §1

Or1m1 (Mus musculus) = target: T11, Or1m1 (Mus musculus) (UniProt Q8VFM9)
T11 sequence (whole entry): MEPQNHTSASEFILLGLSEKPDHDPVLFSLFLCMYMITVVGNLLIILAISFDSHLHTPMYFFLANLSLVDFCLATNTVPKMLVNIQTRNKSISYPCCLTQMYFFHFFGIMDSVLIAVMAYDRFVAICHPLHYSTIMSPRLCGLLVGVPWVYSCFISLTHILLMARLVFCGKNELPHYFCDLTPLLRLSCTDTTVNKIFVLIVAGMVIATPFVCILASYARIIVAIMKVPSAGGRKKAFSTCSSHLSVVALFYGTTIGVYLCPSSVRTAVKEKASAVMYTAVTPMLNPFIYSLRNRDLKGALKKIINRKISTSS
Outline: as §1

Or5ar1 (Mus musculus) = target: T12, Or5ar1 (Mus musculus) (UniProt Q8VGS3)
T12 sequence (whole entry): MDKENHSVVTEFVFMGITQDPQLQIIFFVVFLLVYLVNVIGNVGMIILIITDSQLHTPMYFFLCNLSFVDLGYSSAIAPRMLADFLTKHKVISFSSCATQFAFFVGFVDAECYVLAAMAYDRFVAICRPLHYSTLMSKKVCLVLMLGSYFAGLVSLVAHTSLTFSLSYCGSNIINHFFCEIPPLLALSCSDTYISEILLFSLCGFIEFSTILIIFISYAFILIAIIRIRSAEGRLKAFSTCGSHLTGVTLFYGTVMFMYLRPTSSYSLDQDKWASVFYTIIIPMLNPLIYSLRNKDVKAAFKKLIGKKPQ
Outline: as §1

OR9G4 H6Y N206D V222A = system: T13, OR9G4 H6Y N206D V222A
T13 sequence (whole entry): T4 sequence (whole entry) with H6Y, N206D, V222A
Outline: as §1

OR9G4 N206D V222A = system: T14, OR9G4 N206D V222A
T14 sequence (whole entry): T4 sequence (whole entry) with N206D, V222A
Outline: as §1

OR9G9 = system: T15, OR9G9
T15 sequence (whole entry): T5 sequence (whole entry) with C193G
Outline: as §1

OR9K2 R207H = system: T16, OR9K2 R207H
T16 sequence (whole entry): T7 sequence (whole entry) with R207H
Outline: as §1

OR9Q1 A83T = system: T17, OR9Q1 A83T
T17 sequence (whole entry): T8 sequence (whole entry) with A83T
Outline: as §1

OR9Q2 C179R = system: T18, OR9Q2 C179R
T18 sequence (whole entry): T9 sequence (whole entry) with C179R
Outline: as §1

Or5k16 (Mus musculus) = target: T19, Or5k16 (Mus musculus) (UniProt Q7TS48)
T19 sequence (whole entry): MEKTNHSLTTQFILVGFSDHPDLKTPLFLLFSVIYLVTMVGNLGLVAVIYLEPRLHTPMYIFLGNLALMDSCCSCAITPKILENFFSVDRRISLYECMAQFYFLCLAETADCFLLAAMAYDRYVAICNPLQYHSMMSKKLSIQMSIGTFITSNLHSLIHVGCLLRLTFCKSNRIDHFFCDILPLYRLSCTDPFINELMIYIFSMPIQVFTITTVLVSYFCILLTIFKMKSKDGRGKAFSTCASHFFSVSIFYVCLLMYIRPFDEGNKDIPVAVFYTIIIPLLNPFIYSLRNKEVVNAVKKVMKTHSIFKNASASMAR
Outline: as §1

Or2c1 (Mus musculus) = target: T20, Or2c1 (Mus musculus) (UniProt P23275)
T20 sequence (whole entry): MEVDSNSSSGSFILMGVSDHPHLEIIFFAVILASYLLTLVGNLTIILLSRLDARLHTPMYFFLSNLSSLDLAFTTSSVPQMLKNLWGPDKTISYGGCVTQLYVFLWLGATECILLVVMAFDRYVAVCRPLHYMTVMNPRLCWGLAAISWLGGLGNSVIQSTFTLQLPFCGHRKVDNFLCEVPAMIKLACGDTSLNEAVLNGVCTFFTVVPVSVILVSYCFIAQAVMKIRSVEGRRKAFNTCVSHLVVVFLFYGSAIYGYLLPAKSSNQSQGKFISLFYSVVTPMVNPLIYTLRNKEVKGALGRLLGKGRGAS
Outline: as §1

Measured: odorant receptor agonist call

O=C(O)CCCCCCCCCBr
inactive: Or10j5 (Mus musculus)

CC1CCCCCCCCCCCCC(=O)C1 (centres undefined)
active: Or5an6 (Mus musculus)
inactive: OR9A4 (Homo sapiens) | OR9G1 (Homo sapiens) | OR9G4 (Homo sapiens) | OR9G9 (Homo sapiens) | OR9I1 (Homo sapiens) | OR9K2 (Homo sapiens) | OR9Q1 (Homo sapiens) | OR9Q2 (Homo sapiens)

CCCCC=O
inactive: Or10j5 (Mus musculus) | Or1m1 (Mus musculus) | Or5ar1 (Mus musculus)

O=C(O)CCCCCC(=O)O
inactive: Or10j5 (Mus musculus)

Cc1cnc(C)c(C)n1
not listed: Or10j5 (Mus musculus) | OR9G9 (Homo sapiens) | Or5an6 (Mus musculus) | Or1m1 (Mus musculus) | Or5ar1 (Mus musculus) | Or2c1 (Mus musculus)
inactive: all other assays above

CCC1OC(=O)C(O)=C1C (centres undefined)
not listed: Or10j5 (Mus musculus) | OR9G9 (Homo sapiens) | Or5an6 (Mus musculus) | Or1m1 (Mus musculus) | Or5ar1 (Mus musculus) | Or5k16 (Mus musculus) | Or2c1 (Mus musculus)
inactive: all other assays above

CC(C)=CCCC(C)=CCO
inactive: Or10j5 (Mus musculus) | Or1m1 (Mus musculus) | Or2c1 (Mus musculus) | Or5ar1 (Mus musculus)

CCCCCCO
inactive: Or10j5 (Mus musculus) | Or1m1 (Mus musculus) | Or2c1 (Mus musculus) | Or5ar1 (Mus musculus)
